Measurements taken from ChEMBL document CHEMBL1156568, “3-(1H-tetrazol-5-yl)-1,4,5,6-tetrahydro-cyclopentapyrazole (MK-0354): a partial agonist of the nicotinic acid receptor, G-protein coupled receptor 109a, with antilipolytic but no vasodilatory activity in mice” (J Med Chem, 2008).
Values belong to the compound of their own block, whether it stands above or below them. Active and inactive are the calls of the source. The rule behind the calls is not given here.

Assays:
Mus musculus [1] = species on record: Mus musculus; test: Vasodilation effect in C57BL/6 mouse assessed as increase in blood flow relative to baseline; format: functional, organism-based
Method in brief: (§1)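 Male C57BL/6 mice, 8-10 weeks, ~25 g, anesthetized with Nembutal ip (80 mg/kg). After 10 min, ear blood flow was recorded by laser Doppler imaging: 3 min baseline, then ip dosing (5 mL/kg) through a preinserted syringe, reading ~15 min. Vehicle was PBS, 40% HPBCD or 0.5% methylcellulose. Result expressed as % change in perfusion over baseline.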

[2] = Oral bioavailability in C57BL/6 mouse at 10 mg/kg, po; format: ADME, organism-based; conditions: in vivo
Method in brief: (§2)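 Male C57BL/6 mice dosed IV at 5.0 mg/kg in PBS, or by oral gavage at 10 mg/kg in PBS. Clearance is blood clearance. Cmax and Tmax come from oral dosing. Half-life is terminal. Oral bioavailability is also reported.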

[3] = Half life in C57BL/6 mouse at 5 mg/kg, iv and 10 mg/kg, po; format: ADME, organism-based; conditions: in vivo; method in brief: as §2
[4] = Volume of distribution in C57BL/6 mouse at 5 mg/kg, iv and 10 mg/kg, po; format: ADME, organism-based; conditions: in vivo; method in brief: as §2
[5] = Cmax in C57BL/6 mouse at 5 mg/kg, iv and 10 mg/kg, po; format: ADME, organism-based; conditions: in vivo; method in brief: as §2
[6] = Tmax in C57BL/6 mouse at 5 mg/kg, iv and 10 mg/kg, po; format: ADME, organism-based; conditions: in vivo; method in brief: as §2
Mus musculus [7] = species on record: Mus musculus; test: Inhibition of nicotinic acid-induced vasodilation response in C57BL/6 mouse assessed as blood flow; format: functional, organism-based; method in brief: as §1
[8] = target: Hydroxycarboxylic acid receptor 3 (Homo sapiens) (UniProt P49019); test: Agonist activity against GPR109b assessed as forskolin-induced cAMP accumulation relative to nicotinic acid; format: functional
Mus musculus [9] = test: Reduction in plasma FFA level in ip dosed C57BL/6 mouse; format: functional; conditions: C57BL/6, Plasma
Method in brief: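 Male C57BL/6 mice, at least 8 weeks old, fasted 16 h, then dosed ip in saline. Plasma FFA was measured by an enzymatic NEFA assay, and compound levels in the same plasma by LC-MS/MS.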

Mus musculus [10] = species on record: Mus musculus; test: Inhibition of PGD2-induced vasodilation response in C57BL/6 mouse assessed as blood flow; format: functional, organism-based; method in brief: as §1
Adipocyte = test: Inhibition isoproterenol-stimulated lipolysis in human adipocytes

Sequence of Hydroxycarboxylic acid receptor 3 (Homo sapiens) (P49019 whole entry): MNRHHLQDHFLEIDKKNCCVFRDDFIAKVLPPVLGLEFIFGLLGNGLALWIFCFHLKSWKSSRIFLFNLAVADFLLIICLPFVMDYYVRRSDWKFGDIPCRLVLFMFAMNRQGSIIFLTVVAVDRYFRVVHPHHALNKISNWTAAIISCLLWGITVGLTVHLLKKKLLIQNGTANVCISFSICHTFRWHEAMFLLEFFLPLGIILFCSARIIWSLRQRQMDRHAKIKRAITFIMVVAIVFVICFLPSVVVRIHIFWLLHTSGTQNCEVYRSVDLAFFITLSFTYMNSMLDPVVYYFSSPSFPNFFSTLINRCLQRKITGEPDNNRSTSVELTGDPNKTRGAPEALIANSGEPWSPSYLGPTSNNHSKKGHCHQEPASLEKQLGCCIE

SMILES: O=C(O)c1n[nH]c2c1CCC2
Activity (Mus musculus [1]): Dose-dependent effect

bioavailability [2]: 93% | half-life [3]: 10 h | Vd [4]: 13 L/kg | Cmax [5]: 16 µM | Tmax [6]: 4.98 min
SMILES: C1Cc2[nH]nc(-c3nnn[nH]3)c2C1

Activity [8]: inactive | IC50 (Adipocyte): 3.1 µM
SMILES: C1Cc2[nH]nc(-c3nn[nH]n3)c2C1
Activity (Mus musculus [7]): Active | ED50 (Mus musculus [9]): 3.1 mg/kg | Activity (Mus musculus [10]): inactive

SMILES: O=C(O)c1cccnc1 [NIACIN]
ED50 (Mus musculus [9]): 9.7 mg/kg
